According to ChEMBL document CHEMBL5108069, “Selective C9orf72 G-Quadruplex-Binding Small Molecules Ameliorate Pathological Signatures of ALS/FTD Models” (J Med Chem, 2022):
Calls of active or inactive are those of the source. No cut-off for these calls is given here.

Key:
[1] = Permeability of compound in PBS buffer at 500 uM incubated for 18 hrs by PAMPA assay; format: ADME
In short: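 PAMPA: donor membrane coated with 4% lecithin in dodecane. 500 μM compound added to duplicate donor wells over PBS acceptor wells, incubated 18 h at 37 °C. Acceptor solution scanned 200–500 nm to find peak absorbance, referenced to equilibrium standards and a DMSO/PBS blank. n = 5.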

Quadruplex DNA [2] = assay: Binding affinity to human telomeric htel21-T18 (d[(GGGTTA)2GGGTTTGGG]) G4 quadruplex DNA assessed as change in chemical shift by one-dimensional 1H-NMR analysis; format: nucleic-acid assay
In short: (§1)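 Oligonucleotide annealed at 100 μM by heating to 95 °C for 15 min, then cooled slowly to room temperature overnight in 70 mM KCl, 20 mM potassium phosphate, pH 7.0. NMR samples held 0.1 mM G4 in the same buffer. Compound stocks were about 50 mM in DMSO-d6. Titrated into G4; imino-region 1D 1H spectra recorded at 25 °C and compared with G4-only and DMSO control spectra.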

Quadruplex DNA [3] = assay: Binding affinity to C9orf72 (G4C2)4 G4 quadruplex DNA (unknown origin) assessed as change in chemical shift by one-dimensional 1H-NMR analysis; format: nucleic-acid assay
In short: (§2)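 Oligos (100 μM) annealed at 95 °C for 15 min, cooled slowly overnight in 70 mM KCl, 20 mM potassium phosphate, pH 7.0. NMR samples held 0.1 mM DNA or RNA. Compounds from ~50 mM DMSO-d6 stocks, titrated at G4:compound ratios 1:1 to 1:10 (RNA 1:3, 1:5, 1:10). Imino-region 1D 1H spectra at 25 °C; further spectra at pH 6 and 7, at 25, 35 and 45 °C.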

Quadruplex DNA [4] = assay: Binding affinity to C9orf72 (G4C2)2 G4 quadruplex DNA (unknown origin) assessed as change in chemical shift by one-dimensional 1H-NMR analysis; format: nucleic-acid assay; in short: as §1
Quadruplex DNA [5] = assay: Binding affinity to C9orf72 (G4C2)2 G4 quadruplex RNA (unknown origin) assessed as change in chemical shift by one-dimensional 1H-NMR analysis; format: nucleic-acid assay; in short: as §2
Quadruplex DNA [6] = assay: Binding affinity to C9orf72 (G4C2)4 G4 quadruplex DNA (unknown origin) assessed as change in chemical shift at pH 7 in 25 to 45 degree C by one-dimensional 1H-NMR analysis; format: nucleic-acid assay; in short: as §2
N2a [7] = assay: Neuroprotective activity in mouse Neuro2a cells transfected DNA (G4C2)29 C9orf 72 ALS/FTD cell model assessed as reduction in G4C2 RNA foci at 1 ug/ml incubated for 2 days by DAPI staining based immunofluorescence analysis; format: functional; conditions: dose 1.0 µg/ml, time 2.0 day
In short: (§3)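 Neuro2a cells on coverslips transfected with a pHR-Tre3G-29xGGGGCC-12xMS2 plasmid, then treated with compound at 1 μg/mL for 2 days. Fixed in 4% PFA and permeabilised. Hybridised 3 h at 46 °C with Cy3-labelled G4C2-target and Cy5-labelled CAGG probes, co-stained for hnRNP H, DAPI counterstain. Foci per cell counted by confocal microscopy; n = 17–25 coverslips from three batches.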

[8] = Inhibition of locomotor deficit in OK371-GAL4-(G4C2)29 Drosophila expressing (G4C2)29 in motor neuron C9orf72 ALS/FTD model assessed as reduction in flies staying at the bottom of flask at 100 uM, po during larval stage by climbing assay relative to control (Rvb= 18.25%); format: functional; set-up: scale not given: the % may be the effect or the level left
In short: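 Compound at 100 μM in solid food, DMSO vehicle, given from parental cross until F1 eclosion, then regular food. Climbing test on 7-day-old adults: percentage of flies remaining below 2 cm of the tube at 25 s. n = 8 experimental batches.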

N2a [9] = assay: Neuroprotective activity in mouse Neuro2a cells transfected DNA (G4C2)29 C9orf 72 ALS/FTD cell model assessed as increase in cell viability at 1 ug/ml by DAPI staining based immunofluorescence analysis; format: functional; conditions: dose 1.0 µg/ml
HT-22 = assay: Neuroprotective activity in retinoic acid and cAMP differentiated mouse HT-22 cells assessed as decrease in glutamate induced cellular ROS level incubated for 1 hrs by DCFH-DA based […]; format: functional, cell-based; conditions: DDE = dose-dependent effect
In short: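 HT22 cells differentiated for 48 h with 10 μM retinoic acid and 500 μM cAMP in DMEM with 0.5% FBS. 5 mM L-glutamate given for 24 h, then 10 μM DCFH-DA loaded for 30 min at 37 °C and washed off. Compounds at 2 μg/mL added for 1 h; Rosup served as positive control. DCF read at 488/525 nm on a plate reader. n = 18–42 wells from three batches.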

Quadruplex DNA [10] = assay: Binding affinity to C9orf72 (G4C2)4 G4 quadruplex DNA (unknown origin) assessed as compound-DNA complex formation at pH 7 in 25 degree C by circular dichroism spectroscopy; format: nucleic-acid assay
In short: (§4)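 G4 at 15 μM mixed with compound at 1:10 molar ratio, pH 6 or pH 7. CD spectra recorded at 25 °C in a 1 mm quartz cuvette as the mean of three scans, buffer subtracted.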

Quadruplex DNA [11] = assay: Stabilization of C9orf72 (G4C2)4 G4 quadruplex DNA (unknown origin) assessed as thermal stability by measuring melting temperature at pH 7 by circular dichroism spectroscopy; format: nucleic-acid assay
In short: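 G4 at 15 μM with compound at 1:10 molar ratio, pH 7. CD signal followed from 25 to 95 °C at 1 °C/min at one wavelength (290 nm for DNA G4). Absorbance normalised as (Abst − min)/(max − min), then fitted to a Boltzmann sigmoid.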

Quadruplex DNA [12] = assay: Binding affinity to 3'-FAM labeled C9orf72 (G4C2)4 G4 quadruplex DNA (unknown origin) assessed as decrease in fluorescence intensity by fluorescence intensity assay; format: nucleic-acid assay
In short: (§5)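 3'-FAM-labelled DNA (G4C2)4 G4 or RNA (G4C2)2 G4 annealed at 98 °C for 10 min in 10 mM K+ buffer (8 mM KCl, 2 mM KH2PO4, pH 6.8), 1 μM final, slowly cooled. Compound titrated 0.1–10 mM in same buffer at room temperature. Fluorescence read at ex/em 470/520 nm. KD from nonlinear one-site specific binding fit with Hill slope.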

Drosophila [13] = assay: Inhibition of eye degeneration in GMR-GAL4-(G4C2)29 Drosophila expressing (G4C2)29 in eyes C9orf72 ALS/FTD model assessed as reflective eyes at 100 uM, po incubated 7 day by stereomicroscopy; format: functional, organism-based
In short: (§6)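 Parent flies crossed on solid food containing compound at 100 μM, DMSO vehicle. F1 larvae fed continuously until eclosion, then moved to compound-free food. Eyes of day-7 adults imaged by CCD camera on a stereomicroscope, with SEM of heads. Affected and total eye area measured to give degeneration ratio. n = 7–18 flies.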

Quadruplex DNA [14] = assay: Binding affinity to C9orf72 (G4C2)4 G4 quadruplex DNA (unknown origin) assessed as compound-DNA complex formation at pH 6 in 25 degree C by circular dichroism spectroscopy; format: nucleic-acid assay; in short: as §4
Drosophila [15] = assay: Inhibition of eye degeneration in GMR-GAL4-(G4C2)29 Drosophila expressing (G4C2)29 in eyes C9orf72 ALS/FTD model assessed as reduction in rough-eye phenotype at 100 uM, po incubated 7 day by stereomicroscopy; format: functional, organism-based; in short: as §6
Quadruplex DNA [16] = assay: Binding affinity to 3'-FAM labeled C9orf72 (G4C2)2 G4 quadruplex RNA (unknown origin) assessed as decrease in fluorescence intensity by fluorescence intensity assay; format: nucleic-acid assay; in short: as §5
Quadruplex DNA [17] = assay: Binding affinity to C9orf72 (G4C2)2 G4 quadruplex RNA (unknown origin) assessed as compound-DNA complex formation at pH 7 in 25 degree C by circular dichroism spectroscopy; format: nucleic-acid assay; in short: as §4
Drosophila [18] = assay: Inhibition of eye degeneration in GMR-GAL4-(G4C2)29 Drosophila expressing (G4C2)29 in eyes C9orf72 ALS/FTD model assessed as smoothening of eyes at 100 uM, po incubated 7 day by stereomicroscopy; format: functional, organism-based; in short: as §6
HEK-293T [19] = assay: Cytotoxicity in human HEK293T cells assessed as reduction in cell viability upto 10 ug/ml incubated for 24 hrs by MTT assay; format: toxicity, cell-based; conditions: dose < 10 µg/ml
In short: (§7)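 HEK293T cells seeded at 5 × 10^3 per well, grown 24 h in DMEM with 10% FBS. Compounds in DMSO added at 0.1, 1 and 10 μg/mL for 24 h. MTT (5 mg/mL stock) added for 4 h at 37 °C, formazan dissolved in DMSO, absorbance read at 570 nm. n = 4 culture batches.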

Quadruplex DNA [20] = assay: Binding affinity to C9orf72 (G4C2)4 G4 quadruplex DNA (unknown origin) assessed as change in chemical shift at pH 6 in 25 to 45 degree C by one-dimensional 1H-NMR analysis; format: nucleic-acid assay; in short: as §2
Erythrocyte [21] = assay: Hemolytic activity in rabbit RBC assessed as hemolysis at 1000 ug/ml incubated for 1 hr by microtiter plate method; format: toxicity, cell-based, Oryctolagus cuniculus; conditions: dose 1000 µg/ml
In short: (§8)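 Fresh rabbit red cells washed in PBS and used as a 2% suspension. Compounds diluted in PBS to final 250, 500 and 1000 μg/mL, mixed with an equal volume of cells, incubated 1 h at 37 °C. After centrifugation, supernatant absorbance read at 570 nm. Controls: 10% Triton X-100 (positive), 1% DMSO in PBS (negative). n = 3 preparations.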

Quadruplex DNA [22] = assay: Binding affinity to C9orf72 (G4C2)2 G4 quadruplex RNA (unknown origin) assessed as compound-DNA complex formation at pH 6 in 25 degree C by circular dichroism spectroscopy; format: nucleic-acid assay; in short: as §4
N2a [23] = assay: Neuroprotective activity in mouse Neuro2a cells transfected DNA (G4C2)29 C9orf 72 ALS/FTD cell model assessed as CAGG RNA foci abundance at 1 ug/ml incubated for 2 days by DAPI staining based immunofluorescence analysis; format: functional; conditions: dose 1.0 µg/ml, time 2.0 day; in short: as §3
HEK-293T [24] = assay: Cytotoxicity in human HEK293T cells assessed as reduction in cell viability upto 0.1 ug/ml incubated for 24 hrs by MTT assay; format: toxicity, cell-based; conditions: dose < 0.1 µg/ml; in short: as §7
Erythrocyte [25] = assay: Hemolytic activity in rabbit RBC assessed as hemolysis at 250 to 1000 ug/ml incubated for 1 hr by microtiter plate method; format: toxicity, cell-based, Oryctolagus cuniculus; conditions: DDE = dose-dependent effect, dose 250-1000 µg/ml; in short: as §8

Row | SMILES | permeability [1] | Activity (Quadruplex DNA [3]) | Activity (Quadruplex DNA [5]) | Activity (Quadruplex DNA [6]) | Activity (N2a [7]) | Activity [8] [%] | Activity (N2a [9]) | Activity (HT-22) | Activity (Quadruplex DNA [10]) | Activity (Quadruplex DNA [11]) | Kd (Quadruplex DNA [12]) [µM] | Activity (Drosophila [13]) | Activity (Quadruplex DNA [14]) | Activity (Drosophila [15]) | Activity (Quadruplex DNA [17]) | Activity (Drosophila [18]) | Activity (HEK-293T [19]) | Activity (Quadruplex DNA [20]) | Activity (Erythrocyte [21]) | Activity (Quadruplex DNA [22]) | also measured
1 | CC12CC3CC(C)(C1)CC(N)(C3)C2 [MEMANTINE] | Permeable | – | – | – | – | – | – | – | – | – | – | – | – | – | – | – | – | – | – | – | –
2 | N=C(N)c1ccc(-c2ccc(-c3ccc(-c4ccc(C(=N)N)cn4)o3)o2)nc1 | Impermeable | Active | Active | – | – | – | – | – | – | – | – | – | – | – | – | – | – | – | – | – | Activity (Quadruplex DNA [2]): Active; Activity (Quadruplex DNA [4]): Active
3 | CC(=O)Cc1cc2c(c(O)c1C(=O)O)-c1c(c(O)c3oc4c(O[C@@H]5OC(C(=O)O)=C[C@H](O)[C@H]5O)cccc4c(=O)c3c1O)CC2 | Permeable | Active | Active | Active | Active | 5.125 | Active | Dde | Active | Active | 2200 | Active | Active | Active | Active | Active | Non-Toxic | Active | Non-Toxic | Active | Kd (Quadruplex DNA [16]): 3000 µM
4 | CC(=O)Cc1cc2c(c(O)c1C(=O)O)-c1c(c(O)c3oc4c(O[C@@H]5O[C@H](C(=O)O)[C@@H](O)[C@H](O)[C@H]5O)cccc4c(=O)c3c1O)CC2 | Permeable | Active | – | Active | Active | 10.625 | Active | Dde | Active | Active | 2800 | Active | Active | Active | Active | Active | Non-Toxic | Active | Non-Toxic | Active | Activity (N2a [23]): Active
5 | COc1c2c(c(O)c3c(=O)c4cccc(O[C@@H]5OC(C(=O)O)=C[C@H](O)[C@H]5O)c4oc13)-c1c(cc(CC(C)=O)c(C(=O)O)c1O)CC2 | Permeable | Active | – | Active | – | – | – | Dde | Active | Active | 3000 | – | Active | – | Active | – | – | Active | – | Active | Activity (HEK-293T [24]): Toxic; Activity (Erythrocyte [25]): Dde
